# TRPN1 ag: zebrafish TRPN1 channel agonists, primary screen, cell-based, HEK293, calcium fluorescence; actives 0.18% (n = 220,000); AID 1424, 2008; activation, % at 3 µM; HEK293 zebrafish TRPN1-YFP, Fluo-8 calcium fluorescence; 100% = response to 87 µM carbachol;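 active = activation above its plate's cutoff, the mean activation of test wells on that plate plus 3 SD, cut at about 19% in these data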;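 also: 0% = DMSO alone and 100% = 87 µM carbachol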
#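 Material: zebrafish TRPN1-YFP in HEK293 cells. Doses: one dose of 3 µM, 0.3% DMSO. Incubation: dye 1 h 37 °C plus 30 min RT. Measured by: intracellular calcium fluorescence with Fluo-8.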
# TAAR1 antag: human TAAR1 antagonists, primary screen, Fluo-8 calcium fluorescence, CHO RD-HGA16 cells; Trace amine-associated receptor 1 (Homo sapiens), Q96RJ0; antagonist; inhibition, % at 3 µM; actives 1.5% (n = 360,000);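 active = inhibition above a per-plate cutoff, the mean inhibition of test compounds on that plate plus 3 SD, cut at about 49% in these data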;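 also: 0% = DMSO plus EC80 beta-PEA response and 100% = DMSO alone without agonist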
#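 Assay system: CHO-derived RD-HGA16 cells stably expressing human TAAR1 plus Gα16. Timing: 140 s kinetic read after compound, 140 s after agonist. Technique: kinetic Fluo-8 calcium fluorescence measurement. Measure: % inhibition of agonist calcium response.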
# TRPML3 agonist: human TRPML3 channel agonists, primary screen, cell-based, HEK293 TRPML3-YFP, Fluo-8 calcium fluorescence, 3 µM; Mucolipin-3 (Homo sapiens), Q8TDD5; 100% = the carbachol control signal; activation, % at 3 µM; AID 1448, 2008; actives 0.29% (n = 220,000);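 active = activation above its plate's cutoff, the mean activation of the plate's test wells plus 3 SD, cut at about 12% in these data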;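 also: 0% = DMSO only wells and 100% = carbachol wells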
# Target sequence (Q8TDD5 whole entry, looked up): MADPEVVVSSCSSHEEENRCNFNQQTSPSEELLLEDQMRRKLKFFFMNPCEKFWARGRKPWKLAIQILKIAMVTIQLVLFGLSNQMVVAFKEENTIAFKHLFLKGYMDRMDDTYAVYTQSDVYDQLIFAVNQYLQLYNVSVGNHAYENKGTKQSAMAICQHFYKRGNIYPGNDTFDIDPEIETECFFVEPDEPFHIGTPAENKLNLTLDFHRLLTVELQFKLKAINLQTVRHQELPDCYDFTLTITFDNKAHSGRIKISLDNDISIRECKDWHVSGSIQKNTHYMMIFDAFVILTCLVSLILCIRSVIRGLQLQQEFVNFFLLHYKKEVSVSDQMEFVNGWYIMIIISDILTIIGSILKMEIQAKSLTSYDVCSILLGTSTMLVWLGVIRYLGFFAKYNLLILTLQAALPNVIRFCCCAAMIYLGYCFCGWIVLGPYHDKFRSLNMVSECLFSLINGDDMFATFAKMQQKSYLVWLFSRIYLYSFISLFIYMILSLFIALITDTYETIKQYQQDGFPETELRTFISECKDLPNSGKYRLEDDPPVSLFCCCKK
#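 Test system: HEK293 cells stably carrying human TRPML3-YFP; Doses: single dose, 3 µM final nominal compound, 0.3% DMSO final; Schedule: dye loading 1 h 37 °C then 30 min ambient, 125 s read; Technique: Fluo-8 calcium fluorescence; Benchmarks: high control carbachol 87 µM, low control DMSO.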
# LANA-H2A inh: blockers of LANA interaction with H2A/H2B – biochemical, FP readout, HTS, primary screen; cell-free LANA-H2A/H2B peptide, fluorescence polarization; inhibition, % (test concentration not listed); actives 0.6% (n = 320,000); AID 2629, 2010; in the data active = inhibition mostly above about 10%, no sharp cut-off; inactive = mostly below about 6.7%
# GPR7 antag: GPR7 receptor antagonists, primary screen, cell-based, fluorescence, single concentration; inhibition, % at 4.4 µM; GPR7-expressing cells, fluorescence antagonist assay; actives 1.1% (n = 290,000); AID 1861, 2009; Neuropeptides B/W receptor type 1 (Homo sapiens), P48145; in the data active = inhibition above about 16%, passing the limit was not always enough;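 also: cells stimulated with the agonist NPW; 0% = agonist with vehicle and 100% = vehicle without agonist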
# TAAR1 agonist: human TAAR1 agonists, primary screen, Fluo-8 calcium fluorescence, CHO RD-HGA16 cells; actives 0.99% (n = 360,000); vehicle wells 0%, saturating PEA agonist 100%; activation, % at 3 µM; AID 624467, 2012;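 active = activation above the mean activation of all test compounds in the run plus 3 SD, cut at about 38% in these data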
#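 Test system: RD-HGA16 (CHO) cells co-expressing Gα16 and hTAAR1; dosing: one-point dosing at 3 µM (nominal); timing: 17-24 h seeding, 75 min 37 °C dye, 30 min RT; signal: kinetic Fluo-8 calcium fluorescence; read-out basis: % activation relative to PEA EC100 response; controls: DMSO and PEA EC100; replicates: n 1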
# nonsel antag count: nonselective antagonists in TAAR1 counter-screen cells, counter-screen for hTAAR1 antagonist project, cell-based, fluorescence, calcium | shares compounds with TAAR1 antag | counterscreen cell line, antagonist mode | inhibition, % at 3 µM | actives 77% (n = 2,400); in the data active = inhibition above about 22%;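 also: CHO-Ga16 host cells stimulated with ATP at an EC80 level; 0% = agonist EC80 plus vehicle and 100% = vehicle without agonist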
# TAAR1 ant conf: human TAAR1 antagonists, retest of hits, confirmation, cell-based, fluorescence | shares compounds with TAAR1 antag | TAAR1-expressing cells, fluorescence antagonist read-out | inhibition, % at 3 µM | actives 40% (n = 2,400) | AID 651785, 2012; in the data active = inhibition above about 49%;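 also: CHO-Ga16 host cells challenged with agonist PEA near its EC80; 0% = agonist at EC80 plus vehicle and 100% = vehicle with no agonist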
# Ga16 nonsel ag: calcium activation in Ga16-expressing cells, counter-screen for TAAR1 antagonist project, cell-based, fluorescence. shares compounds with TAAR1 antag. activation, % at 3 µM. agonist counterscreen. actives 18% (n = 2,400); in the data active = activation above about 12%;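 also: 0% = vehicle wells and 100% = saturating stimulus response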
# TAAR1 ag counter: TAAR1 activation by candidate antagonists – cell-based, fluorescence, counter-screen for TAAR1 antagonist project | actives 2% (n = 2,400) | hTAAR1 cell line, agonist mode | activation, % at 3 µM | shares compounds with TAAR1 antag; in the data active = activation above about 37%;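 also: CHO cells stably expressing TAAR1 with calcium dye readout; 0% = DMSO vehicle and 100% = full agonist response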
# Starred values were filed as active, the others as inactive; . = not tested or not shown. This is a sample that favours compounds with a hit; in the whole collection about 3.4% have one here.
SMILES,TRPN1 ag,TAAR1 antag,TRPML3 agonist,LANA-H2A inh,GPR7 antag,TAAR1 agonist,nonsel antag count,TAAR1 ant conf,Ga16 nonsel ag,TAAR1 ag counter
COC(=O)C1=C(C)N(Cc2ccccc2C(F)(F)F)C(=NCc2ccc(OC)cc2)NC1c1ccc(C(F)(F)F)cc1 (centres undefined),.,1.7,.,.,.,9.2,.,.,.,.
CCN(CC)S(=O)(=O)c1cc(C(=O)O)ccc1Cl,-0.3,-0.1,0.1,2.3,-8.5,7.4,.,.,.,.
CC1=C(C(=O)N2CCOCC2)CC(CC(=O)NCCc2ccccn2)C(=O)N1Cc1ccc(F)cc1 (centres undefined),.,-12.9,.,.,.,5.4,.,.,.,.
COC(=O)[C@]12C[C@H](CC(=O)NCCCCc3ccccc3)C(=O)N(CCC3=CCCCC3)C1=C[C@H](C(C)(C)C)O[C@@H]2C,.,-21.2,.,.,.,0.7,.,.,.,.
Cc1ccc([C@H]2C(C(=O)O)=CC[C@@H](c3ccc(Cl)cc3)N2S(=O)(=O)c2ccc(C)cc2)cc1,.,65.9*,.,3.2,.,5.9,11.2,45.7,2.4,0.5
CCOc1ccc(NC(=O)CN(C)C(=O)c2cn(-c3ccc(F)cc3)nc2-c2cccc(OC)c2)cc1OCC,.,69.9*,.,-0.8,.,7.8,33.2*,37.9,6.2,1.3
COc1ccc(N(CC(=O)NCCSc2ccccn2)S(=O)(=O)c2ccccc2)c(OC)c1,.,50.1*,.,2.3,-12.5,18.0,26.7*,43.8,7.6,6.6
COC(=O)c1ccc(COC(=O)c2ccc(C)c(S(=O)(=O)N3CCCCC3)c2)cc1,.,18.7,.,.,.,1.9,.,.,.,.
Cc1nn(-c2ccccc2)c(Cl)c1C(=O)N1CCN(c2ncnc3c2cnn3-c2ccccc2)CC1,2.4,78.5*,0.7,-1.1,7.4,21.2,52.1*,63.1*,13.0*,11.1
COCCNC(=O)C1(C)CCCN(C(=O)c2c(-c3ccccc3)noc2C)C1 (centres undefined),.,6.9,.,.,.,-0.3,.,.,.,.
CCC(C)Sc1cc(-c2nc3ccccn3c2NC2CCCCC2)ccc1OC (centres undefined),.,78.5*,.,-3.2,.,3.9,42.1*,63.1*,8.2,13.0
COc1ccc(Nc2nc(-c3cccs3)nc3ccccc23)cc1S(=O)(=O)N1CCOCC1,.,70.6*,.,-0.9,.,15.1,30.5*,49.3*,10.2,7.3
O=S(=O)(c1cccs1)N1CCCc2nc(-c3ccc(F)cc3)ccc21,.,53.3*,.,.,.,-0.6,33.2*,37.0,6.1,0.8
CC(C)(C)OC(=O)C[C@@H]1C/C=C\C[C@@H](CC(=O)N[C@H](CO)Cc2ccccc2)C(=O)NC[C@H](c2ccccc2)OC1=O,.,52.5*,.,10.6,.,16.1,22.9*,41.3,5.6,7.1
O=C(c1ccc(N2CCN(C(=O)c3cccc(F)c3)CC2)cc1)c1cccc(F)c1,.,53.1*,.,0.6,-1.9,4.0,23.7*,34.4,8.8,11.2
